Calls of active or inactive are those of the source.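 Rule for the calls: active = compound moving the glutamate curve by at least twofold either way, or glutamate peak under 75% or over 125%; inactive = the rest.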
Biological target: Metabotropic glutamate receptor 4 (Rattus norvegicus) (UniProt P31423)
Assay: rat mGlu4 allosteric modulation, glutamate curve shift, profiling panel, selectivity assay for mGlu5 PAM project, thallium flux, HEK/GIRK cells (AID 588734)
Settings: glutamate CRC shift, at 10 µM; Emax: measured here: glutamate max response with compound
Method in brief: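 System: HEK/GIRK cells with rat mGlu4; incubation: dye loading for 45 min at 37 °C; signal: thallium flux fluorescence slope; measure: glutamate EC50 ratio, untreated over compound-treated; benchmarks: compound-free glutamate curve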

Metabotropic glutamate receptor 4 (Rattus norvegicus), sequence (P31423 whole entry, looked up): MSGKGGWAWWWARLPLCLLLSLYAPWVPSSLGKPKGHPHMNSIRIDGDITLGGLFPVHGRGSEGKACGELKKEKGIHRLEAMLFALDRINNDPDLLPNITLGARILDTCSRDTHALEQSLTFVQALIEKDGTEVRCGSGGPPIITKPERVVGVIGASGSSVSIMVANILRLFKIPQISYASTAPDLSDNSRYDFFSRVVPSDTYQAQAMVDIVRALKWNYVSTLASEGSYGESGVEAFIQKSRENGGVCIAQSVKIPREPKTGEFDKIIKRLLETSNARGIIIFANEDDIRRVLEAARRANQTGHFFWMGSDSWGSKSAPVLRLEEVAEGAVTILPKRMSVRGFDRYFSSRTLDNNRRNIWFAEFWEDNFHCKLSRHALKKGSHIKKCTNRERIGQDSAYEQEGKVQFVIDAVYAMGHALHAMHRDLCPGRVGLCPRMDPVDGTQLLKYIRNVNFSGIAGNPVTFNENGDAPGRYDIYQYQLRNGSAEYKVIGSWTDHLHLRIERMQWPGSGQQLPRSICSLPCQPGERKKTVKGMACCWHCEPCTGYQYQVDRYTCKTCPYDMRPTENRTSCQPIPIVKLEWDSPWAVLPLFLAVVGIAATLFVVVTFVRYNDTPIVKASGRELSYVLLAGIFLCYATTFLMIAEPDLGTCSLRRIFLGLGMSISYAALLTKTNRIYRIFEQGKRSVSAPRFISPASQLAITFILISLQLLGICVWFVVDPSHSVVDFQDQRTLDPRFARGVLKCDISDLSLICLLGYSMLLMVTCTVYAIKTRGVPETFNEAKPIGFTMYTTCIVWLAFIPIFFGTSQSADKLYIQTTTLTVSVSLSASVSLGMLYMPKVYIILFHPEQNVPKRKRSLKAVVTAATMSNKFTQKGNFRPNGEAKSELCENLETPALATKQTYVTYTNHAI

CC1(NC(=O)c2ccc(C#Cc3cccc(F)c3)cn2)COC1
Emax: 93% | fold shift: 1 (inactive)

C[C@@H](NC(=O)c1ccc(C#Cc2cccc(F)c2)cn1)C(C)(C)O
Emax: 90% | fold shift: 0.88 (inactive)
